Measured values from different studies.
Lines come from different studies, so protocols differ.
Effect on: cell growth or viability

Cc1noc2c1-c1ccccc1C(c1ccc(Cl)cc1)=N[C@H]2CC(N)=O — IC50 (MOLM-13; ATP luminescence; 72 h): 0.474 µM
C=CC(=O)c1cccnc1Nc1cc(C(F)(F)F)ccc1OC — GI50 (NCI-H23; SRB; 48 h): 6.67 µM
CNC(=O)c1cc(Oc2ccc(NC(=O)Nc3ccc(Cl)c(C(F)(F)F)c3)cc2)ccn1 — IC50 (NCI-H23; MTT; 72 h): 4.25 µM
O=C(NO)c1ccc(CNc2nc3cccc(-c4ccc5c(c4)OCO5)n3n2)cc1 — GI50 (NCI-H23; SRB): 0.66 µM
C=CC(=O)c1cccnc1Nc1cc(C(F)(F)F)ccc1OCc1ccccc1 — GI50 (NCI-H23; SRB; 48 h): 16.5 µM
C=CC(=O)N1CCN(c2nc(=O)n(-c3c(C)ccnc3C(C)C)c3nc(-c4c(O)cccc4F)c(F)cc23)[C@@H](C)C1 — IC50 (SW1573; ATP luminescence): > 10 µM
Cc1cc(/C=C/C#N)cc(C)c1Nc1ccnc(Nc2ccc(C#N)cc2)n1 — IC50 (C6661; MTT; 48 h): 4.67 µM
C=CC(=O)NC1CCN(c2ncc3ncnc(Nc4ccc(Oc5ccc6c(c5)ncn6C)c(C)c4)c3n2)CC1 — EC50 (SNU-601): 0.00422 µM
Cc1c(C(=O)O)ccc2c3n(nc12)[C@@H]1[C@H](C3)N(CC2CC2)[C@@]2(C(=O)Nc3cc(Cl)ccc32)[C@H]1c1cccc(Cl)c1F — GI50 (Rh18): 0.00023 µM
O=C(O)c1cccnc1Nc1cccc(C(F)(F)F)c1 — GI50 (NCI-H23; SRB; 48 h): > 30 µM
COc1cc2nc(N3CCN(C(=O)c4ccco4)CC3)nc(N)c2cc1OC — IC50 (C6661; MTT; 48 h): 27.4 µM
C[C@@H]1CC2=C(CN1Cc1cccc(C#N)c1)C(=O)N(Cc1ccc(Br)cc1)C1=NCCN12 — IC50 (MOLM-13; MTS): 0.00793 µM
